From ChEMBL document CHEMBL4513216, “Probing the Open Global Health Chemical Diversity Library for Multistage-Active Starting Points for Next-Generation Antimalarials” (ACS Infect Dis, 2020) come the findings set out here.

Each structure is given as a SMILES string.

A short description of this data set: Toxicity liver stage against HepG2, at 10uM. The data set is classed as cell-based. Also on record: test concentration 10 uM, cell line HepG2-A16-CD81EGFP. The conditions noted are these: human, HepG2-A16-CD81EGFP cells; read-out: INHIBITION
Put shortly:
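Uninfected HepG2-A16-CD81EGFP cells, 3 × 10^3 per well, 1536-well, plated on prespotted compound at 10 μM final, parasite-free screening media added to match infected plates; puromycin 10 μM positive, DMSO 0.5% negative; run in parallel with 48 h PbLuc assay at 37 °C, 5% CO2; viability by CellTiter-Glo luminescence, normalized to controls.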
On to `COc1ccc(Nc2c[nH]c(=O)[nH]c2=O)cc1`, for which the cytotoxicity at 10 µM is 14.2%.

In the case of `COCCN1CCc2ccccc2NCCC1=O`, the cytotoxicity at 10 µM is -2.51%. Regarding `O=C(Cc1csc(-c2ccccc2Cl)n1)NCc1cccc(C(=O)O)c1`, the cytotoxicity at 10 µM is -3.67%.

In the case of `Cc1cc(C)n(CCN2CCN(C(=O)c3cc4ccccc4o3)CC2)n1`, the cytotoxicity at 10 µM was -3.97%. Regarding `O=C(C1CC=CC1)N1CC[C@@H]2O[C@@H](COCC3CCOCC3)CC[C@@H]21`, the cytotoxicity at 10 µM was 5.51%. For `Cc1oncc1C(=O)N1CC[C@H]2[C@H](CO[C@@H]2CNS(C)(=O)=O)C1`, the cytotoxicity at 10 µM came out at 0.0508%. Next, `O=C(CSc1nc2c(cnn2CCO)c(=O)[nH]1)N1CCCCCC1`: -15.4%; `CNC(=O)CS(=O)(=O)C1CCN(S(=O)(=O)C2CC2)CC1`: -16.7%. Next, `CCOCC(=O)N1C[C@@H]2COC[C@H](c3nc(C)no3)[C@@H]2C1`: -11.1%. The result for `CCn1nc(C)c2nc(C(C)C)nc(NC)c21` reads 7.19%; that for `COc1cc(-c2n[nH]c(CO)n2)cc(OC)c1OC`, -4.91%. As for `COCCNC(=O)c1cc(C(C)C)nc(N2CCCC2)n1`, the cytotoxicity at 10 µM came to 5.03%. `CC(C)C(=O)NCCCn1ncc2c(Cl)cccc21`: the cytotoxicity at 10 µM is -21.6%. Next, `CN(CCc1ccccc1)Cc1c(C2CCOCC2)[nH]c2ncccc12`: 4.21%; `CC(C)N1CCCC1c1csc(N)n1` (configuration not stated): 2.33%. Next, `Cc1ccc(CN2CCOC(c3cnccn3)C2)s1` (configuration not stated): -2.81%.

As to `CC(C)(C)NC(=O)C1(Cc2ccccc2-c2ccncc2)CCOCC1`, the cytotoxicity at 10 µM was -6.99%.

For `COCC(=O)N1CCC(c2csc(NC(C)=O)n2)CC1`, the cytotoxicity at 10 µM was -28.6%. Regarding `CC(=O)N1CCC(Cc2cnc(-n3ccnc3)cn2)CC1`, the cytotoxicity at 10 µM was -38.8%. Consider `Cc1nc(Nc2nnc(C)s2)cc(C2CCCN2c2ccncc2)n1` (configuration not stated), for which the cytotoxicity at 10 µM is -9.99%. Next, `COCCC(=O)N1CCCC1c1nccc(C)n1` (configuration not stated): -19.2%; `C=Cn1ncc(CN2CCc3nc(-c4ccncc4)nc(O)c3C2)c1C`: -4.45%; `CCCc1cc(C(=O)NC(c2ccccc2)c2n[nH]c(C)n2)[nH]n1` (configuration not stated): 2.99%.

Regarding `O=C(NCc1ccnc(OCC(F)(F)F)c1)NCC1CCOC1` (configuration not stated), the cytotoxicity at 10 µM is -3.22%. Next, `O=C(c1cc[nH]n1)N1CCN(C(c2ccccc2)C(F)(F)F)CC1` (configuration not stated): -6.36%; `O=C1CC(C(=O)Nc2nnc(-c3ccoc3)[nH]2)c2ccccc2N1` (configuration not stated): 0.841%. On to `C(=C\c1ccccc1)/CNCC1CCc2nncn2C1` (configuration not stated), for which the cytotoxicity at 10 µM is 16.8%.

For `CN1CCN(C)C(CNC(=O)N(C)Cc2ccccc2Cl)C1` (configuration not stated), the cytotoxicity at 10 µM came to 0.339%. The result for `CC(C)c1noc(CNc2ccccc2CC(=O)N(C)C)n1` reads -10.6%. Next, `Cc1ccc(CNC(=O)c2ccc(=O)n(C)n2)c(OCC2CC2)c1`: -5.92%. The result for `CC(NC(=O)CCN1CCOC1=O)(c1ccccc1)c1ccccc1` reads -10%; that for `COc1ncnc(N)c1CNCCc1ccc(-n2cccn2)cc1`, -13.3%.

Consider `COc1ccc(CN(C)C(=O)CN2CC(n3cc(C)cn3)C2)cc1F`, for which the cytotoxicity at 10 µM turned out to be 1.59%. Next, `O=C(OCCNc1ncccn1)c1ccc(Br)s1`: -2.64%; `CC(C)C(C)N(C)C(=O)COc1ccccc1C#N` (configuration not stated): -3.28%; `O=C(c1ccoc1)N(Cc1cccnc1)C1CC1`: -13.2%.

With `Cc1ccc(C(=O)NCc2cccnc2-n2cncn2)cc1S(C)(=O)=O`, the cytotoxicity at 10 µM is 4.5%. The result for `Cc1cnn(CCNCC(O)c2cccc(Br)c2)c1` (configuration not stated) reads 1.66%. Next, `Cc1noc(C(C)N2CCN(CCC(=O)N3CCOCC3)CC2)n1` (configuration not stated): -0.0308%; `COCCOCCNC(=O)C(C)Oc1ccccc1C(F)(F)F` (configuration not stated): 0.295%; `CC(NCCN1CCN(C(=O)C2CCCC2)CC1)c1cnn(C)c1` (configuration not stated): -4.59%. Take `Cc1ccc(CN(C(=O)C(C)S(C)(=O)=O)C2CC2)cc1C` (configuration not stated): the cytotoxicity at 10 µM is 3.28%. Take `COCCn1cc(NC(=O)C(C)CCc2ccccc2F)ccc1=O` (configuration not stated): the cytotoxicity at 10 µM was -3.73%. Next, `Cn1cc(C(=O)Nc2ccnc(Oc3ccccc3)c2)ccc1=O`: -4.5%; `CCC(NC(=O)c1ccc2[nH]ccc2c1)C(=O)N1CCOCC1` (configuration not stated): 5.84%. Next, `CC1CCC(NC(=O)NCC(C)(C)CCS(C)(=O)=O)CC1` (configuration not stated): 9.61%; `Cc1cc(CNC2(c3ccc(Cl)cc3)CC2)no1`: 1.5%.

For `COc1c(C)cnc(CN2CCCC(c3noc(C4CC4)n3)C2)c1C` (configuration not stated), the cytotoxicity at 10 µM was -1.62%. Turning to `Cc1ccc(S(=O)(=O)N(CC2CCOC2)C2CC2)cc1N(C)C` (configuration not stated), the cytotoxicity at 10 µM was -9.77%. The result for `COc1c(C(=O)N2CCC(COCc3ccccc3)C2)c(C)nn1C` (configuration not stated) reads 7.39%.

Consider `CCCc1nnc(NC(=O)N2CCCC(NC(C)=O)C2)s1` (configuration not stated), for which the cytotoxicity at 10 µM stood at 5.41%. Consider `CSCCC(C)NC(=O)CCN1C(=O)CCc2cc(F)ccc21` (configuration not stated), for which the cytotoxicity at 10 µM turned out to be 6.79%. The result for `CCCC(=O)N1CCCCC1C(=O)Nc1ccc(-c2nnc[nH]2)cc1` (configuration not stated) reads 7.65%; that for `COc1ccc(NC(=O)C2CCOC2)c(N2CCN(C(C)=O)CC2)n1` (configuration not stated), -12.2%; that for `O=C1CCCN1C1CCN(S(=O)(=O)CCOc2ccc(F)cc2)CC1`, 5.94%.

For the compound `CC(c1ccco1)N(C)Cc1cccc(C(=O)Nc2nccn2C)c1` (configuration not stated), the cytotoxicity at 10 µM was -7.33%. Take `Cc1ccccc1CC(=O)N1CCCn2cncc2C1`: the cytotoxicity at 10 µM is -1.1%.

As to `O=C(CN1CCOC1=O)N1CC[C@@H](c2ccc3ccccc3c2)[C@H](O)C1`, the cytotoxicity at 10 µM worked out at 0.562%. Take `COc1cccc(OCC2CCCN(C(=O)CCCn3cccn3)C2)c1` (configuration not stated): the cytotoxicity at 10 µM is 8.12%. Regarding `CC(C)c1nc(CN(C)C(=O)[C@H](N)Cc2ccc(Cl)cc2)cs1`, the cytotoxicity at 10 µM is -154%. Next, `CC(=O)c1cccc(C(=O)N2C[C@@H](CN3CCCCCC3)[C@@H](CO)C2)c1`: 3.32%. Next, `CCN(CC)C(=O)[C@@H]1C[C@H](n2cc(-c3cccc(OC)c3)nn2)CN1`: 12.4%. Consider `Cc1[nH]c2ccc(CNc3cc(C(N)=O)ccn3)cc2c1C`, for which the cytotoxicity at 10 µM was -4.73%. Take `Cc1ccc(C(N)=O)c(N2Cc3cnc(C(C)(C)C)nc3C2)n1`: the cytotoxicity at 10 µM amounted to 8.05%.

Take `O=C(O)C1c2nc[nH]c2CCN1Cc1ccc(-c2ccccc2)s1` (configuration not stated): the cytotoxicity at 10 µM was -9.35%. The result for `CCOc1ccc(C(=O)N2Cc3cnc(CC(C)C)nc3C2)o1` reads 7.18%. Next, `Cc1cc(C)nc(N2CCCC(c3nccn3CCCN(C)C)C2)c1` (configuration not stated): -7.97%. The result for `CCC(C)CN1CCC(n2cc(C3CCCC3)nn2)CC1` (configuration not stated) reads -2.13%. As for `COc1cccc(C(C(=O)O)N2CCSCC2)c1F` (configuration not stated), the cytotoxicity at 10 µM was -12.9%. Next, `Cc1noc(-c2ccc(N3CCN(Cc4ncccc4C)CC3)nc2)n1`: -3.35%; `CCc1noc(CN(CC)C(=O)CC2C(=O)NCCN2CC=C(C)C)n1` (configuration not stated): 2.24%; `CSCc1noc(CNC2CCCC(C)(C)C2)n1` (configuration not stated): -0.268%. Next, `CC(c1ccco1)N(C)Cc1cc2cc3c(cc2[nH]c1=O)OCO3` (configuration not stated): 2.59%; `O=C(c1ccc(C2CCCN2C(=O)c2ccoc2)s1)N1CCOCC1` (configuration not stated): -156%; `CC(=O)N1C[C@@H](c2ccsc2)[C@@H]2CN(Cc3ccccc3)CC[C@@H]21`: 6.76%. Take `CC1CN(Cc2cccnc2)CCN1c1ccc2nncn2n1` (configuration not stated): the cytotoxicity at 10 µM was -11.1%. The result for `Cc1nn(C)c(C)c1CCC(=O)N1CCCC(n2cccn2)C1` (configuration not stated) reads -6.69%; that for `CCc1cnc(CN(C(C)=O)C2CCN(CCc3ccccc3)C2)o1` (configuration not stated), -8.17%; that for `Cc1nnc2n1CCN(C(=O)CN(C)Cc1ccccc1)C2`, -4.56%. Consider `Cc1nn(C)c(C)c1C1CCCN1C(=O)c1ccc(N(C)C)nc1` (configuration not stated), for which the cytotoxicity at 10 µM is -7.19%. Next, `CC(=O)N1CCN(C(=O)c2csc(-c3ccc(C)cc3C)n2)CC1`: -18.8%. With `Cc1cnn(C2CCCN(C(=O)c3ccc(Cn4ccnc4)cc3)C2)c1` (configuration not stated), the cytotoxicity at 10 µM is 2.54%.

Consider `Cc1cc(C(=O)N2CCCC(n3cncn3)C2)nn1C` (configuration not stated), for which the cytotoxicity at 10 µM is -0.776%. The result for `COc1ccccc1CCNC(=O)N1CCC(n2cncn2)CC1` reads 0.428%; that for `O=C1NCCN1C1CCN(Cc2nc(-c3ccoc3)no2)CC1`, -9.06%; that for `CN(C)c1cc(C(=O)N2CCN(S(C)(=O)=O)CC2)ccn1`, -4.46%.

As for `CC(C)=CCN1CCOC(Cn2nc(C)cc2C)C1` (configuration not stated), the cytotoxicity at 10 µM is -9.93%. The result for `Cc1cccc2c1OCCC2NCc1c(C)nn(C)c1N(C)C` (configuration not stated) reads -5.72%. As to `Cc1cc(C)n2cc(CN3CCCC3Cn3nc(C)nc3C)nc2n1` (configuration not stated), the cytotoxicity at 10 µM came to 4.91%.

Take `Cc1cnn(C2CCCN(C(=O)c3ccnc(N(C)C)c3)C2)c1` (configuration not stated): the cytotoxicity at 10 µM stood at 5.15%. Take `CCOc1ccc(Br)cc1C1CCCN1` (configuration not stated): the cytotoxicity at 10 µM was 5.01%. Next, `Cn1nnc2c1CCN(Cc1ccncc1)C2COCc1ccccc1` (configuration not stated): -134%; `O=C(c1cccnc1)N1CCC2(CC1)COCCN(c1ncccn1)C2`: 2.66%.

As for `c1csc(CN2CCO[C@H]3[C@H](OCCN4CCCC4)CC[C@@H]32)n1`, the cytotoxicity at 10 µM is -7.32%. As to `CN(C)c1cc(NCc2cnc3n2CCN(CC2CC2)CC3)ncn1`, the cytotoxicity at 10 µM was -2.57%. The result for `O=C(c1cnc2n1CCN(Cc1ccccc1)C2)N1CCCC1` reads -73.9%; that for `Cc1ccc(N2CCCC3(COCCN(c4ccccn4)C3)C2)nn1` (configuration not stated), -119%.
